pIC50: −log10 of the molar value.
Assays:
Lymphocyte [1] = experiment: Genotoxicity in human lymphocytes at 0.5 to 355 ug/mL after 3 hrs in presence of rat liver S9 fraction by micronucleus assay; format: toxicity, cell-based; conditions: s9, 3 h
Plasmodium berghei [2] = experiment: Antimalarial activity against Plasmodium berghei infected in Swiss Webster mouse assessed as mouse survival rate at 1 mg/kg administered once daily via oral gavage for 4 consecutive days beginning 1 hr after infection measured on day 8 post infection relative to control; format: functional
How it was run: (§1)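 Mice given an intraperitoneal injection of P. berghei-infected erythrocytes taken from a previously infected animal. Oral dosing once daily for 4 consecutive days, starting 1 h after infection. Vehicle: polyethylene glycol 300/propylene glycol/water (weight ratio 55/25/20). Percent survival recorded daily from day 4 to day 20. Chloroquine 30 mg/kg and vehicle-only groups served as controls.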

Plasmodium berghei [3] = experiment: Antimalarial activity against Plasmodium berghei infected in Swiss Webster mouse assessed as mouse survival rate at 3 mg/kg administered once daily via oral gavage for 4 consecutive days beginning 1 hr after infection measured on day 4 post infection relative to control; format: functional
How it was run: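 P. berghei-infected erythrocytes taken from a previously infected mouse were injected intraperitoneally. Oral dosing, once daily for 4 consecutive days, began 1 h after infection, in polyethylene glycol 300/propylene glycol/water (55/25/20 by weight). Chloroquine at 30 mg/kg was the positive control, with a vehicle-only group. Percent survival was recorded daily from day 4 to day 20.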

Plasmodium berghei [4] = experiment: Antimalarial activity against Plasmodium berghei infected in Swiss Webster mouse assessed as mouse survival rate at 1 mg/kg administered once daily via oral gavage for 4 consecutive days beginning 1 hr after infection measured on day 5 post infection relative to control; format: functional; how it was run: as §1
Plasmodium berghei [5] = experiment: Antimalarial activity against Plasmodium berghei infected in Swiss Webster mouse assessed as mouse survival rate at 11 mg/kg administered once daily via oral gavage for 4 consecutive days beginning 1 hr after infection measured on day 10 post infection relative to control; format: functional; how it was run: as §1
Plasmodium berghei [6] = experiment: Antimalarial activity against Plasmodium berghei infected in Swiss Webster mouse assessed as mouse survival rate at 11 mg/kg administered once daily via oral gavage for 4 consecutive days beginning 1 hr after infection measured on day 13 post infection relative to control; format: functional; how it was run: as §1
Salmonella typhimurium [7] = experiment: Genotoxicity in Salmonella typhimurium TA98 assessed as number of revertants per plate at 5000 ug/plate in presence of rat liver S9 fraction by Ames test (reference value: 19 +/- 8); format: toxicity; conditions: salmonella enterica subsp. enterica serovar typhimurium
Salmonella typhimurium [8] = experiment: Genotoxicity in Salmonella typhimurium TA1537 assessed as number of revertants per plate at 50 ug/plate in absence of rat liver S9 fraction by Ames test (reference value: 19 +/- 9); format: toxicity; conditions: salmonella enterica subsp. enterica serovar typhimurium
Salmonella typhimurium [9] = experiment: Genotoxicity in Salmonella typhimurium TA1535 assessed as number of revertants per plate at 5000 ug/plate in presence of rat liver S9 fraction by Ames test (reference value: 10); format: toxicity; conditions: salmonella enterica subsp. enterica serovar typhimurium
Salmonella typhimurium [10] = experiment: Genotoxicity in Salmonella typhimurium TA1537 assessed as number of revertants per plate at 15 ug/plate in absence of rat liver S9 fraction by Ames test (reference value: 19 +/- 9); format: toxicity; conditions: salmonella enterica subsp. enterica serovar typhimurium
Lymphocyte [11] = experiment: Genotoxicity in human lymphocytes assessed as replication index at 160 ug/mL after 3 hrs in absence of rat liver S9 fraction by micronucleus assay relative to control; format: toxicity, cell-based
How it was run: (§2)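 Human lymphocytes exposed for 3 h with or without rat liver S9, or 28 h without S9, with 1% DMSO as vehicle control. Replication index = (binucleated + 2 × multinucleated cells)/total cells. Cytotoxicity (%) = 100 − (RI treated/RI vehicle) × 100.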

Plasmodium falciparum [12] = experiment: Antimalarial activity against Plasmodium falciparum NF54 infected in human erythrocytes assessed as reduction in [3H]-hypoxanthine incorporation preincubated for 24 hrs followed by [3H]-hypoxanthine addition measured after 24 hrs by scintillation counting method; format: functional, cell-based
[13] = AUC (0 to infinity) in Sprague-Dawley rat at 5 mg/kg, iv by HPLC/MS analysis; format: ADME, organism-based; set-up: dose 5 mg/kg, route intravenous, time infinity; conditions: in vivo
Plasmodium falciparum [14] = experiment: Antimalarial activity against Plasmodium falciparum Dd2 infected in human erythrocytes assessed as reduction in [3H]-hypoxanthine incorporation preincubated for 24 hrs followed by [3H]-hypoxanthine addition measured after 24 hrs by scintillation counting method; format: functional, cell-based
Plasmodium falciparum [15] = experiment: Antimalarial activity against intraerythrocytic stage of Plasmodium falciparum assessed as time required to clear 99.9% of initial parasite population at 100 times IC50 preincubated for 24 hrs followed by [3H]-hypoxanthine addition measured after 24 hrs by scintillation counting method; format: functional
How it was run: (§3)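 In vitro P. falciparum parasite reduction ratio assay run at 10×, 30× and 100× IC50. Derived parameters: lag phase (time to maximal killing), PRR (parasites killed per life cycle) and PCT99.9% (time to clear 99.9% of the initial parasite population).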

Salmonella typhimurium [16] = experiment: Genotoxicity in Salmonella typhimurium TA100 assessed as number of revertants per plate at 1500 ug/plate in absence of rat liver S9 fraction by Ames test (reference value: 154 +/- 9); format: toxicity; conditions: salmonella enterica subsp. enterica serovar typhimurium
Rattus norvegicus = experiment: Genotoxicity in rat assessed as change in polychromatic erythrocytes in bone marrow at 2000 mg/kg administered via oral gavage measured after 24 hrs post dose by micronucleus assay relative to control; format: toxicity, organism-based; conditions: in vivo
Lymphocyte [17] = experiment: Genotoxicity in human lymphocytes assessed as replication index at 80 ug/mL after 3 hrs in absence of rat liver S9 fraction by micronucleus assay relative to control; format: toxicity, cell-based; how it was run: as §2
Salmonella typhimurium [18] = experiment: Genotoxicity in Salmonella typhimurium TA1535 assessed as number of revertants per plate at 500 ug/plate in presence of rat liver S9 fraction by Ames test (reference value: 10); format: toxicity; conditions: salmonella enterica subsp. enterica serovar typhimurium
Salmonella typhimurium [19] = experiment: Genotoxicity in Salmonella typhimurium TA98 assessed as number of revertants per plate at 500 ug/plate in presence of rat liver S9 fraction by Ames test (reference value: 19 +/- 8); format: toxicity; conditions: salmonella enterica subsp. enterica serovar typhimurium
Salmonella typhimurium [20] = experiment: Genotoxicity in Salmonella typhimurium TA1535 assessed as number of revertants per plate at 1.5 ug/plate in absence of rat liver S9 fraction by Ames test (reference value: 10 +/- 3); format: toxicity; conditions: salmonella enterica subsp. enterica serovar typhimurium
Escherichia coli [21] = experiment: Genotoxicity in Escherichia coli WP2uvrA assessed as number of revertants per plate at 1.5 ug/plate in absence of rat liver S9 fraction by Ames test (reference value: 45 +/- 9); format: toxicity
Salmonella typhimurium [22] = experiment: Genotoxicity in Salmonella typhimurium TA98 assessed as number of revertants per plate at 150 ug/plate in presence of rat liver S9 fraction by Ames test (reference value: 19 +/- 8); format: toxicity; conditions: salmonella enterica subsp. enterica serovar typhimurium
[23] = Oral bioavailability in Sprague-Dawley rat at 5 mg/kg by HPLC/MS analysis; format: ADME, organism-based; conditions: in vivo
How it was run: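 Female CD-1 mice, male SD rats or beagle dogs given 5 mg/kg by iv injection or oral gavage. Formulation was PEG300/propylene glycol/water 55/25/20, pH 6. Blood samples analysed by HPLC–MS/MS; parameters include AUC0-inf extrapolated to infinity and terminal half-life.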

Escherichia coli [24] = experiment: Genotoxicity in Escherichia coli WP2uvrA assessed as number of revertants per plate at 5 ug/plate in presence of rat liver S9 fraction by Ames test (reference value: 42 +/- 6); format: toxicity
Salmonella typhimurium [25] = experiment: Genotoxicity in Salmonella typhimurium TA1535 assessed as number of revertants per plate at 5000 ug/plate in absence of rat liver S9 fraction by Ames test (reference value: 10 +/- 3); format: toxicity; conditions: salmonella enterica subsp. enterica serovar typhimurium
Plasmodium falciparum [26] = experiment: Antimalarial activity against intraerythrocytic stage of Plasmodium falciparum assessed as time required for maximal killing effect at 100 times IC50 preincubated for 24 hrs followed by [3H]-hypoxanthine addition measured after 24 hrs by scintillation counting method; format: functional; how it was run: as §3

## Cc1c(Oc2cnc(C(=O)NCCO)cn2)ccc2c1B(O)OC2
Lymphocyte [1]
  Activity: Non-Toxic

## Cc1c(Oc2cnc(C(=O)NC(C)CO)cn2)ccc2c1B(O)OC2 (configuration not stated)
Plasmodium berghei [2]
  survival at 1 mg/kg: 0%
Plasmodium berghei [3]
  survival at 3 mg/kg: 100%
Plasmodium berghei [4]
  survival at 1 mg/kg: 20%

## Cc1c(Oc2cnc(C(=O)N3CC(O)(C(C)C)C3)cn2)ccc2c1B(O)OC2
Plasmodium berghei [5]
  survival at 11 mg/kg: 20%
Plasmodium berghei [6]
  survival at 11 mg/kg: 20%

## Cc1c(Oc2cnc(C(=O)N3CC(C)(O)C3)cn2)ccc2c1B(O)OC2
Salmonella typhimurium [7]
  Activity: 18
Salmonella typhimurium [8]
  Activity: 12
Salmonella typhimurium [9]
  Activity: 6
Salmonella typhimurium [10]
  Activity: 10
Lymphocyte [11]
  Activity: 2%
Plasmodium falciparum [12]
  pIC50: 7.44
[13]
  AUC(0-inf): 21700 ng·h/mL
Plasmodium falciparum [14]
  pIC50: 7.28
Plasmodium falciparum [15]
  T99.9%: 30 h
Salmonella typhimurium [16]
  Activity: 133
Rattus norvegicus
  Activity: -4%
Lymphocyte [17]
  Activity: 3%
Salmonella typhimurium [18]
  Activity: 6
Salmonella typhimurium [19]
  Activity: 18
Salmonella typhimurium [20]
  Activity: 12
Escherichia coli [21]
  Activity: 40
Salmonella typhimurium [22]
  Activity: 10
[23]
  bioavailability: 96%
Escherichia coli [24]
  Activity: 37
Salmonella typhimurium [25]
  Activity: 4
Plasmodium falciparum [26]
  Time: 0 h

— ChEMBL document CHEMBL4038305, “Benzoxaborole Antimalarial Agents. Part 5. Lead Optimization of Novel Amide Pyrazinyloxy Benzoxaboroles and Identification of a Preclinical Candidate” (J Med Chem, 2017)
